Experimental data reported in ChEMBL document CHEMBL3244113, “Antimycotic imidazoles. part 4. Synthesis and antifungal activity of ketoconazole, a new potent orally active broad-spectrum antifungal agent” (1979).
Active and inactive are the calls of the source. The rule behind the calls is not given here.

What was measured:
Candida tropicalis [1] = test: Antifungal activity against Candida tropicalis assessed as growth inhibition in sabouraud broth after 14 days in presence of 10% inactivated bovine serum; assay type: functional
Method in brief: (§1)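 Broth dilution in Sabouraud broth, with or without 10% inactivated bovine serum, incubated 14 days. Read-out: concentration (µg/mL) giving complete or marked inhibition of growth. Tested in preliminary experiments.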

Candida albicans [2] = test: Antifungal activity against Candida albicans assessed as growth inhibition in sabouraud broth after 14 days in presence of 10% inactivated bovine serum; assay type: functional; method in brief: as §1
Aspergillus fumigatus [3] = test: Antifungal activity against Aspergillus fumigatus assessed as growth inhibition in sabouraud broth after 14 days in presence of 10% inactivated bovine serum; assay type: functional
Sporothrix schenckii [4] = test: Antifungal activity against Sporothrix schenckii assessed as growth inhibition in sabouraud broth after 14 days in presence of 10% inactivated bovine serum; assay type: functional; method in brief: as §1
Candida albicans [5] = test: Antifungal activity against Candida albicans B2630 infected in ovariectomized and hysterectomized Wistar rat vaginal candidosis model at 1.25 mg/kg, po for 14 days by prophylactic treatment; assay type: functional, organism-based; design: dose 1.25 mg/kg
Method in brief: (§2)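 Female Wistar rats (100 g) were ovariectomized and hysterectomized under thalamonal anaesthesia. From 3 weeks later, and weekly thereafter, each received oestradiol undecanoate 100 µg in sesame oil s.c. Pseudooestrus was confirmed by vaginal smear. Rats were infected intravaginally with 8×10^5 C. albicans B 2630 cells in 0.2 mL saline. Compound in PEG 200 was given daily by gavage from the day of infection. Vaginal swab smears were taken on days 7, 11 and 14. Read-out: negative animals/total.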

Candida albicans [6] = test: Antifungal activity against Candida albicans B2630 infected in ovariectomized and hysterectomized Wistar rat vaginal candidosis model at 2.5 mg/kg, po for 14 days by prophylactic treatment; assay type: functional, organism-based; design: dose 2.5 mg/kg; method in brief: as §2
Candida albicans [7] = test: Antifungal activity against Candida albicans B2630 infected in ovariectomized and hysterectomized Wistar rat vaginal candidosis model at 5 mg/kg, po for 14 days by prophylactic treatment; assay type: functional; method in brief: as §2
Candida albicans [8] = test: Antifungal activity against Candida albicans B2630 infected in ovariectomized and hysterectomized Wistar rat vaginal candidosis model at 2.5 mg/kg, po for 11 days by prophylactic treatment; assay type: functional, organism-based; design: dose 2.5 mg/kg
Candida albicans [9] = test: Antifungal activity against Candida albicans B2630 infected in ovariectomized and hysterectomized Wistar rat vaginal candidosis model at 5 mg/kg, po for 5 days by prophylactic treatment; assay type: functional, organism-based; design: dose 5 mg/kg
Candida albicans [10] = test: Antifungal activity against Candida albicans B2630 infected in guinea pig cutaneous candidosis model at 0.63 mg/kg, po for 14 days measured on day 21; assay type: functional, organism-based; design: dose 0.63 mg/kg
Method in brief: (§3)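 Guinea pig cutaneous candidosis. Compound dissolved in PEG 200, given by oral gavage once daily for 14 consecutive days; placebo group included. Read-out: ratio of infection-negative animals to total at day 21.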

Candida albicans [11] = test: Antifungal activity against Candida albicans B2630 infected in guinea pig cutaneous candidosis model at 2.5 mg/kg, po for 14 days measured on day 21; assay type: functional, organism-based; design: dose 2.5 mg/kg; method in brief: as §3
Candida albicans [12] = test: Antifungal activity against Candida albicans B2630 infected in guinea pig cutaneous candidosis model at 10 mg/kg, po for 14 days measured on day 21; assay type: functional, organism-based; design: dose 10 mg/kg; method in brief: as §3
Coccidioides immitis = test: Antifungal activity against Coccidioides immitis infected in mouse coccidioidomycosis model assessed as cell killing activity at 40 mg/kg, po od for 2.5 weeks relative to control; assay type: functional
Microsporum canis [13] = test: Antifungal activity against Microsporum canis assessed as growth inhibition in sabouraud broth after 14 days; assay type: functional; method in brief: as §1
[14] = system: Trichophyton mentagrophytes; test: Antifungal activity against Trichophyton mentagrophytes assessed as growth inhibition in sabouraud broth after 14 days; assay type: functional; method in brief: as §1
Trichophyton rubrum = test: Antifungal activity against Trichophyton rubrum assessed as growth inhibition in sabouraud broth after 14 days; assay type: functional; method in brief: as §1
Cryptococcus neoformans = test: Antifungal activity against Cryptococcus neoformans assessed as growth inhibition in sabouraud broth after 14 days; assay type: functional; method in brief: as §1
Candida tropicalis [15] = test: Antifungal activity against Candida tropicalis assessed as growth inhibition in sabouraud broth after 14 days; assay type: functional; method in brief: as §1
Candida albicans [16] = test: Antifungal activity against Candida albicans assessed as growth inhibition in sabouraud broth after 14 days; assay type: functional; method in brief: as §1
Aspergillus fumigatus [17] = test: Antifungal activity against Aspergillus fumigatus assessed as growth inhibition in sabouraud broth after 14 days; assay type: functional
Sporothrix schenckii [18] = test: Antifungal activity against Sporothrix schenckii assessed as growth inhibition in sabouraud broth after 14 days; assay type: functional; method in brief: as §1
Saprolegnia = test: Antifungal activity against Saprolegnia Sp. assessed as growth inhibition in sabouraud broth after 14 days; assay type: functional; method in brief: as §1
Phialophora verrucosa = test: Antifungal activity against Phialophora verrucosa assessed as growth inhibition in sabouraud broth after 14 days; assay type: functional; method in brief: as §1
[19] = system: Erysipelothrix rhusiopathiae; test: Antifungal activity against Erysipelothrix insidiosa assessed as growth inhibition in sabouraud broth after 14 days; assay type: functional; method in brief: as §1
[20] = system: Staphylococcus haemolyticus; test: Antifungal activity against Staphylococcus haemolyticus assessed as growth inhibition in sabouraud broth after 14 days; assay type: functional; method in brief: as §1
Streptococcus pyogenes = test: Antifungal activity against Streptococcus pyogenes assessed as growth inhibition in sabouraud broth after 14 days; assay type: functional; method in brief: as §1
Microsporum canis [21] = test: Antifungal activity against Microsporum canis assessed as growth inhibition in sabouraud broth after 14 days in presence of 10% inactivated bovine serum; assay type: functional; method in brief: as §1
[22] = system: Trichophyton mentagrophytes; test: Antifungal activity against Trichophyton mentagrophytes assessed as growth inhibition in sabouraud broth after 14 days in presence of 10% inactivated bovine serum; assay type: functional; method in brief: as §1

SMILES | GI (Candida tropicalis [1]) [µg/mL] | GI (Candida albicans [2]) [µg/mL] | GI (Aspergillus fumigatus [3]) [µg/mL] | GI (Sporothrix schenckii [4]) [µg/mL] | GI (Microsporum canis [13]) [µg/mL] | GI [14] [µg/mL] | GI (Trichophyton rubrum) [µg/mL] | GI (Cryptococcus neoformans) [µg/mL] | GI (Candida tropicalis [15]) [µg/mL] | GI (Candida albicans [16]) [µg/mL] | GI (Aspergillus fumigatus [17]) [µg/mL] | GI (Sporothrix schenckii [18]) [µg/mL] | GI (Saprolegnia) [µg/mL] | GI (Phialophora verrucosa) [µg/mL] | GI [19] [µg/mL] | GI [20] [µg/mL] | GI (Streptococcus pyogenes) [µg/mL] | GI (Microsporum canis [21]) [µg/mL] | GI [22] [µg/mL] | further results
CC(=O)N1CCN(c2ccc(OCC3COC(Cn4ccnc4)(c4ccc(Cl)cc4Cl)O3)cc2)CC1 (racemic) [KETOCONAZOLE] | 0.1 | 1 | 10 | 1 | 10 | 0.1 | 1 | 1 | 1 | 10 | 100 | 1 | 1 | 1 | 10 | 100 | 10 | 1 | 0.1 | Activity (Candida albicans [5]): Active; Activity (Candida albicans [6]): Active; Activity (Candida albicans [7]): 100%; Activity (Candida albicans [8]): inactive; Activity (Candida albicans [9]): Active; Activity (Candida albicans [10]): inactive; Activity (Candida albicans [11]): Active; Activity (Candida albicans [12]): Active; Activity (Coccidioides immitis): >60%
Clc1ccc(COC(Cn2ccnc2)c2ccc(Cl)cc2Cl)c(Cl)c1 (configuration not stated) [MICONAZOLE] | >10 | >10 | >10 | 10 | 1 | 0.01 | 1 | 1 | 1 | 10 | 10 | 1 | 10 | 100 | 0.01 | 10 | 0.01 | 10 | 0.1 | 
